Data as given in ChEMBL document CHEMBL1122351, “Synthesis of (E)-1-(5-chlorothien-2-yl)-2-(1H-imidazol-1-yl)ethanone 2,6-dichlorophenylhydrazone hydrochloride, a novel, orally active antifungal agent” (1983).
Converted amounts (≈) assume the structure as drawn.

Key:
Candida albicans [1] = assay: In vitro antifungal activity against Candida albicans 3153; format: functional
In short: (§1)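 Agar dilution in Sabouraud dextrose agar in microtitre wells. Drug stock in Me2SO, serial twofold dilutions to final 0.8–100 µg/mL, final Me2SO 1%. Candida inoculum 10^4 cells/mL, read after 24 h at 37 °C. Dermatophytes used mycelial inocula, read after 5 days at […]. MIC is the highest dilution with no visible growth. Run in duplicate.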

Candida albicans [2] = assay: In vitro antifungal activity against Candida albicans B; format: functional; in short: as §1
Candida albicans [3] = assay: In vitro antifungal activity against Candida albicans GB; format: functional; in short: as §1
Epidermophyton floccosum = assay: In vitro antifungal activity against Epidermophyton floccosum; format: functional; in short: as §1
Microsporum canis = assay: In vitro antifungal activity against Microsporum canis; format: functional; in short: as §1
Trichophyton rubrum = assay: In vitro antifungal activity against Trichophyton rubrum; format: functional; in short: as §1
Trichophyton benhamiae = assay: In vitro antifungal activity against Trichophyton mentagrophytes; format: functional, Arthroderma benhamiae; in short: as §1
Candida albicans [4] = assay: In vitro antifungal activity against Candida albicans A; format: functional; in short: as §1
Cavia porcellus [5] = assay: Effect of oral administration (30 mg/kg) on course of expt. Ringworm infections in guinea pig by Trichophyton mentagrophytes; format: functional
In short: (§2)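 Female guinea pigs, eight per group, shaved backs infected with a saline suspension of T. mentagrophytes spores. Drug given orally or applied topically; topical positive control was a 1% w/v solution in polyethylene glycol 200. Disease course followed by culture of skin and hair samples from on and around the infection sites. Result given as % reduction in recovery versus control.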

Cavia porcellus [6] = assay: Effect of topical administration (2% w/v) on course of expt. Ringworm infections in guinea pig by Trichophyton mentagrophytes; format: functional; in short: as §2
Mus musculus [7] = assay: Effect of oral administration (10 mg/kg) on recovery of Candida albicans from kidneys of mice with expt. candidal infection; format: functional
In short: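 Mice (10 per group) infected intravenously with a sublethal dose (50 × 10^4 cells) of C. albicans. Oral gavage at 0 and 24 h after infection. Kidneys excised 2 days post-infection, weighed and homogenized. Diluted homogenates plated on glucose-peptone agar for 24 h at 37 °C. Colony counts compared with infected, untreated controls and expressed as % reduction.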

Mus musculus [8] = assay: Effect of oral administration (2.5 mg/kg) on recovery of Candida albicans from kidneys of mice with expt. candidal infection; format: functional
In short: (§3)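 Mice, 10 per group, infected intravenously with a sublethal dose (50 × 10^4 cells) of C. albicans. Oral gavage at 0 and 24 h after infection. Killed 2 days post-infection; kidneys excised, weighed, homogenized, diluted and plated on glucose-peptone agar, 24 h at 37 °C. Colony counts compared with infected untreated controls, given as % reduction.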

Mus musculus [9] = assay: Effect of oral administration (20 mg/kg) on recovery of Candida albicans from kidneys of mice with expt. candidal infection; format: functional; in short: as §3
Mus musculus [10] = assay: Effect of oral administration (5 mg/kg) on recovery of Candida albicans from kidneys of mice with expt. candidal infection; format: functional; in short: as §3
Rattus norvegicus [11] = assay: Percent reduction in recovery of Candida albicans (experimental vaginitis) in rats at 10 mg/kg (po); format: functional, Vagina
In short: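 Female Wistar rats, 6 per group, hysterectomized and ovariectomized. Pseudoestrus induced and kept by s.c. estradiol diacetate (125 µg) every 3 days. Infected intravaginally with 10^7 C. albicans cells on 2 successive days, with 2 days to establish. Maximal infection meant >600 colonies per 50 µL vaginal washing. Dosed by oral gavage; % reduction in recovery versus control.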

Rattus norvegicus [12] = assay: Percent reduction in recovery of Candida albicans (experimental vaginitis) n rats at 20 mg/kg (po); format: functional, Vagina
In short: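 Female Wistar rats, 6 per group, hysterectomized and ovariectomized. Pseudoestrus induced with subcutaneous estradiol diacetate (125 µg) after 3 weeks, then every 3 days. Infected intravaginally with 10^7 C. albicans cells on 2 successive days; treatment began 2 days later. Infection confirmed by >600 colonies per 50 µL vaginal washings. Oral dosing by gavage. Result given as % reduction in recovery versus control.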

Rattus norvegicus [13] = assay: Percent reduction in recovery of Candida albicans (experimental vaginitis) n rats by topical administration at 1% w/v; format: functional, Vagina
Cavia porcellus [14] = assay: Effect of oral administration (60 mg/kg) on course of expt. Ringworm infections in guinea pig by Trichophyton mentagrophytes; format: functional; in short: as §2
Cavia porcellus [15] = assay: Effect of topical administration (1% w/v) on course of expt. Ringworm infections in guinea pig by Trichophyton mentagrophytes; format: functional; in short: as §2
Rattus norvegicus [16] = assay: Percent reduction in recovery of Candida albicans (experimental vaginitis) in rats by topical administration at 1% w/v; format: functional, Vagina

Row | Compound | MIC (Candida albicans [1]) [µg/mL] | MIC (Candida albicans [2]) [µg/mL] | MIC (Candida albicans [3]) [µg/mL] | MIC (Epidermophyton floccosum) [µg/mL] | MIC (Microsporum canis) [µg/mL] | MIC (Trichophyton rubrum) [µg/mL] | MIC (Trichophyton benhamiae) [µg/mL] | MIC (Candida albicans [4]) [µg/mL] | Reduction (Mus musculus [7]) [%] | Reduction (Rattus norvegicus [11]) [%] | other results
1 | Clc1ccc(COC(Cn2ccnc2)c2ccc(Cl)cc2Cl)c(Cl)c1 (stereo not drawn) [MICONAZOLE] | 12.5 (≈ 30 µM) | 6.2 (≈ 14.9 µM) | 6.2 (≈ 14.9 µM) | 12.5 (≈ 30 µM) | 6.2 (≈ 14.9 µM) | 1.6 (≈ 3.84 µM) | 1.6 (≈ 3.84 µM) | 6.2 (≈ 14.9 µM) |  |  | 
2 | Cl.Clc1ccc(/C(Cn2ccnc2)=N/Nc2c(Cl)cccc2Cl)s1 [ZINOCONAZOLE HYDROCHLORIDE] | 12.5 | 6.2 | 12.5 | 25 | 25 | 25 | 12.5 | 6.2 | 65 | 47 | Reduction (Cavia porcellus [5]): 70%; Reduction (Cavia porcellus [6]): 77%; Reduction (Mus musculus [8]): 9%; Reduction (Mus musculus [9]): 44%; Reduction (Mus musculus [10]): 43%; Reduction (Rattus norvegicus [12]): 63%; Reduction (Rattus norvegicus [13]): 54%
3 | COC1=CC(=O)C[C@@H](C)[C@]12Oc1c(Cl)c(OC)cc(OC)c1C2=O [GRISEOFULVIN] |  |  |  |  |  |  |  |  |  |  | Reduction (Cavia porcellus [14]): 90%
4 | CC(=O)N1CCN(c2ccc(OCC3COC(Cn4ccnc4)(c4ccc(Cl)cc4Cl)O3)cc2)CC1 (stereo not drawn) [KETOCONAZOLE] |  |  |  |  |  |  |  |  | 57 | 68 | 
5 | Clc1ccccc1C(c1ccccc1)(c1ccccc1)n1ccnc1 [CLOTRIMAZOLE] |  |  |  |  |  |  |  |  |  |  | Reduction (Cavia porcellus [15]): 88%; Reduction (Rattus norvegicus [16]): 75%
6 | Cl.Clc1ccc(/C(Cn2ccnc2)=N\Nc2c(Cl)cccc2Cl)s1 | 12.5 | 6.2 | 12.5 | 25 | 25 | 12.5 | 12.5 | 6.2 |  |  | 
